# Measured values reported in ChEMBL document CHEMBL2046273, “3-Hydroxy-1H-quinazoline-2,4-dione derivatives as new antagonists at ionotropic glutamate receptors: molecular modeling and pharmacological studies” (Eur J Med Chem, 2012).
# pIC50, pKi: −log10 of the molar value. Active and inactive are the calls of the source. The rule behind the calls is not given here.
# Legend:
# [1] = Antagonist activity at NMDA receptor in mouse cortical wedge assessed as inhibition of NMDA-induced membrane depolarization by electrophysiological assay; type: functional
# Glutamate NMDA receptor = experiment: Displacement of [3H]glycine from NMDA receptor in rat cortical synaptical membrane; type: cell membranes
# [2] = Displacement of [3H]kainate from high affinity kainate receptor in rat cortical membrane; type: cell membranes
# [3] = Antagonist activity at AMPA receptor in mouse cortical wedge assessed as inhibition of S-AMPA-induced membrane depolarization by electrophysiological assay; type: functional
# [4] = Displacement of [3H]AMPA from AMPA receptor in rat cortical synaptical membrane; type: cell membranes
# Rattus norvegicus [5] = species on record: Rattus norvegicus; experiment: Displacement of [3H]AMPA from AMPA receptor in rat cortical synaptical membrane at 100 uM; type: cell membranes
# Procedure, shortened: (§1)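 Rat cortical membranes, test compound at 100 µM single concentration. Diluted in buffer from a 1 mM stock in 50% DMSO. Result given as percent inhibition of specific radioligand binding. Determinations were done in triplicate, 3–4 separate experiments.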
# [6] = molecular target: Glutamate NMDA receptor (Rattus norvegicus) (UniProt P35439+Q00959+Q00960+Q00961+Q62645+Q8VHN2+Q9R1M7); experiment: Displacement of [3H]glycine from NMDA receptor in rat cortical synaptical membrane at 100 uM; type: cell membranes; procedure, shortened: as §1
# Rattus norvegicus [7] = species on record: Rattus norvegicus; experiment: Displacement of [3H]kainate from kainate receptor in rat cortical membrane at 100 uM; type: cell membranes; procedure, shortened: as §1
# [8] = (§2) Neuroprotective activity in organotypic Wistar rat hippocampal CA1 region slices assessed as protection from oxygen-deprivation-induced neuronal damage at 30 uM dosed during 30 mins insult and subsequent 24 hrs recovery period by propidium iodide staining-based fluorescence analysis (reference value: 57 +/- 8%); type: functional
# Mus musculus [9] = species on record: Mus musculus; experiment: Antagonist activity at NMDA receptor in mouse cortical wedge assessed as inhibition of NMDA-induced membrane depolarization at 10 uM by electrophysiological assay; type: functional
# Procedure, shortened: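 Mouse cortical wedge preparation; antagonism measured as inhibition of depolarization evoked by NMDA, with test compound at 10 µM.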
# [10] = Antagonist activity at kainate receptor in Wistar rat acute hippocampal CA1 region slices assessed as reduction of kainate-induced field excitatory postsynaptic potential suppression at 1 uM by electrophysiological analysis relative to untreated pre-drug level (reference value: 52.1 +/- 15.3%); type: functional, Hippocampus; parameters: scale not given: the % may be the effect or the level left
# [11] = Antagonist activity at kainate receptor in Wistar rat acute hippocampal CA1 region slices assessed as reduction in field excitatory postsynaptic potential amplitude at basal conditions at 5 uM by electrophysiological analysis; type: functional; conditions: Hippocampus
# Hippocampus [12] = experiment: Neuroprotective activity in Wistar rat acute hippocampal CA1 region slices assessed as protection from oxygen glucose deprivation-induced anoxic depolarization at 5 uM administered 15 mins before and during 7 mins oxygen glucose deprivation challenge; type: functional
# Procedure, shortened: (§3)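 Acute rat hippocampal slices superfused with aCSF, compound in DMSO (final under 0.001%). Applied 15 min before and during 7-min OGD. Anoxic depolarization recorded in CA1 as negative DC voltage shift, with loss of fepsp followed on reperfusion with oxygenated glucose-containing aCSF. n = 3 (1 µM) or 6 (5 µM).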
# [13] = Antagonist activity at kainate receptor in Wistar rat acute hippocampal CA1 region slices assessed as reduction in field excitatory postsynaptic potential amplitude at basal conditions at 1 uM by electrophysiological analysis; type: functional; conditions: Hippocampus
# Hippocampus [14] = experiment: Neuroprotective activity in Wistar rat acute hippocampal CA1 region assessed as protection from oxygen glucose deprivation-induced anoxia depolarization at 1 uM administered 15 mins before and during 7 mins oxygen-deprivation challenge; type: functional, tissue-based; procedure, shortened: as §3
# Hippocampus [15] = experiment: Neuroprotective activity in Wistar rat hippocampal CA1 region assessed as change in field excitatory postsynaptic potential at basal conditions at 1 to 5 uM by electrophysiological analysis; type: functional, tissue-based
# [16] = as §2, with “at 1” for “at 30”; type: functional
# Mus musculus [17] = experiment: Anticonvulsant activity in Swiss albino mouse assessed as protection from PTZ-induced seizures at 30 mg/kg, po administered 30 mins before PTZ challenge measured after 30 mins; type: functional
# Procedure, shortened: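 Male Swiss albino mice (23–30 g), housed 15 per cage, 23 ± 1 °C, 12 h light/dark. Test drug dispersed in 1% sodium carboxymethylcellulose and given orally in 10 ml/kg. PTZ given 90 mg/kg s.c. 30 min later. Clonic generalized convulsions scored over 30 min, expressed as % protection.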
SMILES,pKi (Glutamate NMDA receptor),pIC50 [2],pIC50 [3],pKi [4],Imax [6] [%],other results
O=Cc1ccn(-c2cc3c(=O)n(O)c(=O)[nH]c3cc2C(F)(F)F)c1,6.10,5.38,5.82,6.14,–,pIC50 [1]: 5.15
O=c1[nH]c2cc(Cl)c([N+](=O)[O-])cc2c(=O)n1O,5.96,4.72,–,5.89,–,–
O=C(O)c1ccccc1C(=O)Nc1cc2c(=O)n(O)c(=O)[nH]c2cc1C(F)(F)F,–,4.60,–,–,10,Imax (Rattus norvegicus [5]): 8%
O=C(O)c1cc(O)c2c(Cl)cc(Cl)cc2n1,7.10,–,4.28,–,–,pIC50 [1]: 5.33; Imax (Rattus norvegicus [5]): 5%; Imax (Rattus norvegicus [7]): 8%
Nc1cc2c(=O)n(O)c(=O)[nH]c2cc1C(F)(F)F,5.21,4.49,–,5.21,–,–
O=c1[nH]c2cc(C(F)(F)F)ccc2c(=O)n1O,6.07,4.42,–,5.32,–,–
NS(=O)(=O)c1cccc2c1c([N+](=O)[O-])cc1nc(O)c(O)nc12 [NBQX],–,5.15,6.70,7.15,3,Activity [8]: 20%; inhibition (Mus musculus [9]): inactive
O=c1[nH]c2cc(C(F)(F)F)c([N+](=O)[O-])cc2c(=O)n1O,5.89,5.15,–,6.59,–,–
O=c1[nH]c2cc(C(F)(F)F)c(-n3cccc3)cc2c(=O)n1O,–,–,–,3.90,32,Imax (Rattus norvegicus [7]): 10%
COn1c(=O)[nH]c2cc(C(F)(F)F)c(-n3cnnc3)cc2c1=O,–,–,–,4.70,21,Imax (Rattus norvegicus [7]): 0%
O=C(O)c1ccn(-c2cc3c(=O)n(O)c(=O)[nH]c3cc2C(F)(F)F)c1,5.29,4.76,5.54,6.34,–,pIC50 [1]: < 4.30
O=C(O)c1ccccc1C(=O)Nc1cc2c(=O)n(O)c(=O)[nH]c2cc1Cl,–,–,–,–,–,Activity [10]: 85.8%; inhibition at 5 µM [11]: 39.6%; Activity (Hippocampus [12]): 92.2%; inhibition at 1 µM [13]: 19.2%; Activity (Hippocampus [14]): inactive; Activity (Hippocampus [15]): Active
O=c1[nH]c2cc(C(F)(F)F)c(-n3cnnc3)cc2c(=O)n1O,5.19,–,–,–,–,Activity [16]: 29%; Activity (Mus musculus [17]): 65.5%
